As usually defined, the half-life is the time in which the quantity being followed falls by half. Usually pKi stands for the Ki on a negative log10 scale, so that one unit is a factor of ten.

We go through six compounds from ChEMBL document CHEMBL4715728, “New bifunctional antioxidant/σ1 agonist ligands: Preliminary chemico-physical and biological evaluation” (Bioorg Med Chem, 2016).

A short description of data set [1]: Stability of compound in fasted state stimulated intestinal fluid at pH 1.3 assessed as half life in presence of 10 mg/ml pepsin by HPLC-UV assay. The conditions noted are these: fasted state simulated intestinal fluid with pepsin. Type of data set: ADME. Put shortly:
(§1)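 HCl buffer with pepsin or phosphate buffer with pancreatin (10 or 40 mg/ml), preincubated at 37 °C. Drug stock (50 µM in ethanol/fasted state intestinal fluid 1:9) added and shaken at 37 °C, 650 rpm. Samples quenched with ice-cold acetonitrile containing 0.5% formic acid, centrifuged at 2 °C, and the supernatant assayed by HPLC-UV. Three experiments.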

For data set [2], the target named is Sigma non-opioid intracellular receptor 1 (Cavia porcellus, UniProt Q60492). In words: Displacement of [3H]-(+)-pentazocine from sigma1 receptor in guinea pig brain membrane incubated for 150 mins by liquid scintillation counting method. The class given is cell membranes. In short, it runs like this:
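Guinea pig brain membranes (500 µg protein) in 50 mM Tris-HCl pH 7.4 with 3 nM [3H]-(+)-pentazocine. […] Incubated 150 min at 37 °C, then filtered on PEI-soaked GF/B filters and counted by scintillation. Ki obtained by EBDA/LIGAND; three determinations.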
On the technique in general: Loss of bound radioactivity is the signal in a displacement assay; it reports binding, not function.

Data set [3] relates to Mus musculus. In words: In vivo agonist activity at sigma 1 receptor in Swiss […] mouse assessed as modulation of morphine-induced analgesic effect by measuring tail flick latency at 1 mg/kg, ip preincubated for 45 mins followed by morphine treatment after 90 mins by radiant heat tail-flick method. The class given is functional, organism-based. The conditions noted are these: time 135.0 min. For orientation: Hot-plate and tail-flick tests time the reaction to a heat stimulus.

Data set [4] can be described thus: Cytotoxicity against Sprague-Dawley rat Cerebral cortex neuron assessed as cell viability at 1 uM incubated for 24 hrs by MTT assay relative to control. Type of data set: tissue-based. The conditions noted are these: cerebral cortex neurons, read-out: Activity. In short, it runs like this:
(§2)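 Primary fetal rat cortical neurons, matured 8 days, treated 24 h at 37 °C with compound (0.1–100 µM; 0.5% DMSO or water vehicle). MTT 0.7 mg/ml was then added for 30 min at 37 °C, and formazan was extracted with isopropanol/formic acid (95:5) and read at 560 nm. Untreated control was set as 100% viability. Four independent experiments.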
A general note: Tetrazolium dyes change colour on reduction, which living cells bring about.

Data set [5] in a line: Cytotoxicity against Sprague-Dawley rat Cerebral cortex neuron assessed as cell viability at 25 uM incubated for 24 hrs by MTT assay relative to control. Type of data set: tissue-based. The conditions noted are these: cerebral cortex neurons, read-out: Activity. In short, it runs like this: as §2
Data set [6] can be described thus: Stability of compound in human plasma assessed as rate of compound hydrolysis by HPLC-UV assay. The class given is ADME, cell-free. In short, it runs like this:
(§3)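 Citrated human or rat plasma diluted to 80% with 0.02 M phosphate buffer pH 7.4, 37 °C with shaking. Compound added from a 1 mg/ml acetonitrile stock. Aliquots deproteinized with 0.01 M HCl in methanol, centrifuged, and analyzed by HPLC-UV (C8 column, KH2PO4/methanol pH 2.5, 220 nm). Remaining intact compound plotted against time. Three experiments.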

A short description of data set [7]: Cytotoxicity against Sprague-Dawley rat Cerebral cortex neuron assessed as LDH activity at 10 uM incubated for 24 hrs by LDH assay. Type of data set: tissue-based. In short, it runs like this: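 Primary fetal rat cortical neurons, matured 8 days on poly-D-lysine, exposed 24 h at 37 °C to compound (0.1–100 µM; DMSO 0.5% or water vehicle). LDH released into 100 µl culture medium was measured by kit as the rate of NAD+ reduction (absorbance increase at 490 nm). Positive control was mitomycin C. Four independent experiments.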

Data set [8] is described as follows: Displacement of [3H]-DTG from Sigma 2 receptor in guinea pig brain membrane incubated for 120 mins in presence of sigma1 blocker (+)-SKF-10047 by liquid scintillation counting method. The class given is cell membranes, Cavia porcellus.
The nature of data set [9]: Stability of compound in fasted state stimulated intestinal fluid at pH 7.4 assessed as half life in presence of 10 mg/ml pancreatin by HPLC-UV assay. Type of data set: ADME. The conditions noted are these: for half-life: fasted state simulated intestinal fluid with pancreatin. Put shortly:
as §1

A short description of data set [10]: Stability of compound in human plasma assessed as half life by HPLC-UV assay. Type of data set: ADME, cell-free. Put shortly:
as §3

Data set [11] is described as follows: Antioxidant activity in Sprague-Dawley rat Cerebral cortex neuron assessed as total oxidative stress level by measuring H2O2 equivalents at 1 uM after 24 hrs (reference value: 2.3 +/- 0.3 umol/L). Type of data set: functional. Put shortly:
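Primary cerebral cortex neurons from rat fetuses, grown on poly-D-lysine in neurobasal medium with fetal calf serum (5% CO2, 37 °C), tested after 8 days in culture. Compounds in DMSO (0.5%) or sterile water were added and incubated 24 h at 37 °C. Cells were washed in ice-cold PBS and homogenized in 0.9% saline. Intracellular TAC (Trolox equiv.) and TOS (H2O2 equiv.) were read by kit. Ascorbic acid 10 µM (TAC) and H2O2 25 µM (TOS) served as positive controls. Four independent experiments.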

Another data set is filed under the species Cavia porcellus. Briefly: Selectivity ratio of Ki for displacement of [3H]-DTG from sigma2 receptor in guinea pig brain membrane to Ki for displacement of [3H]-(+)-pentazocine from sigma1 receptor in guinea pig brain membrane. The class given is cell membranes.
The subject of data set [12] is Mus musculus. Briefly: In vivo agonist activity at sigma 1 receptor in Swiss […] mouse assessed as modulation of morphine-induced analgesic effect by measuring tail flick latency at 1 mg/kg, ip measured after 90 mins by radiant heat tail-flick method. The class given is functional, organism-based.
A short description of data set [13]: Stability of compound in fasted state stimulated intestinal fluid at pH 1.3 assessed as rate of compound hydrolysis in presence of 40 mg/ml pepsin by HPLC-UV assay. Type of data set: ADME. The conditions noted are these: isolated protein. Put shortly:
as §1

Data set [14] in a line: Cytotoxicity against Sprague-Dawley rat Cerebral cortex neuron assessed as cell viability at 10 uM incubated for 24 hrs by MTT assay relative to control. The class given is tissue-based. The conditions noted are these: cerebral cortex neurons, read-out: Activity. In short, it runs like this:
as §2

A short description of data set [15]: Stability of compound in phosphate buffer at pH 7.4 assessed as compound half life by HPLC-UV assay. Type of data set: physicochemical. In short, it runs like this:
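Chemical hydrolysis in 0.02 M HCl buffer pH 1.3 (non-enzymatic simulated gastric fluid) or 0.02 M phosphate buffer pH 7.4, each containing 20% acetonitrile, at 37 °C. Started by adding the 10^-4 M acetonitrile stock. Samples taken over time and analyzed by HPLC-UV at 220 nm. Rate constants are means of triplicates.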

Data set [16] can be described thus: Stability of compound in rat plasma assessed as rate of compound hydrolysis by HPLC-UV assay. Type of data set: ADME, cell-free. In short, it runs like this:
as §3

A short description of data set [17]: Stability of compound in fasted state stimulated intestinal fluid at pH 7.4 assessed as rate of compound hydrolysis in presence of 10 mg/ml pancreatin by HPLC-UV assay. The class given is ADME. The conditions noted are these: simulated gi fluid. Put shortly: as §1
The nature of data set [18]: Stability of compound in fasted state stimulated intestinal fluid at pH 7.4 assessed as rate of compound hydrolysis in presence of 40 mg/ml pancreatin by HPLC-UV assay. Type of data set: ADME. The conditions noted are these: simulated gi fluid. Put shortly: as §1

pKi: −log10 of the molar value. The source made the active and inactive calls. The calls are words filed in the database; no cut-off is given here.

Sequence of Sigma non-opioid intracellular receptor 1 (Q60492 whole entry): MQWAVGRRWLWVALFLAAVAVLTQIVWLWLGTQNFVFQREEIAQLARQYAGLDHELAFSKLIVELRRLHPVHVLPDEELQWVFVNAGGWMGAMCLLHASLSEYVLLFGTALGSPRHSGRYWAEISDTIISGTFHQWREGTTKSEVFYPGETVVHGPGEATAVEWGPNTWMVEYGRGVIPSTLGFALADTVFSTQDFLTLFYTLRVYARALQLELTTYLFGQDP

Regarding `O=C(CCCCC1CCSS1)OC1CCN(Cc2ccc(F)cc2)CC1` (stereo not given), the half-life in data set [1] is 3.77 h; in data set [10], 0.81 h; in [15] it was 38 h. The pKi in data set [2] was 8.39; in [8], 5.19. For the same compound, the outcome in the data set with Mus musculus [3] was Active. The viability at 24 h, 1 µM in data set [4] came out at 98.3%. For the same compound, the viability at 24 h, 25 µM in data set [5] stood at 97.1%. For the same compound, the Drug degradation in data set [6] is 0.856 h⁻¹; in data set [13], 1.019 h⁻¹; in [16], 1.238 h⁻¹. The Activity amounted to 0.29 mU/ml in [7] and 0.4 µmol/L in data set [11]. Also, the t1/2 result in data set [9] (simulated gi fluid) is on record as “Unstable”. Moreover, in the data set listed under Cavia porcellus, the Ratio Ki turned out to be 1580. Also, the result with Mus musculus [12] was inactive. The viability at 24 h, 10 µM in [14] was 96.9%.

For the compound `O=C(CCCCC1CCSS1)OC1CCN(Cc2ccccc2)CC1` (stereo not given), the half-life in data set [1] is 24.5 h; in data set [9], 0.29 h; in data set [10], 0.43 h; in data set [15], 40.5 h. The result in the data set with Mus musculus [3] was Active. For the same compound, the viability at 24 h, 1 µM in [4] is 98.7%. The Drug degradation in data set [17] is 2.389 h⁻¹; in [6] it was 1.61 h⁻¹; in data set [13] it was 0.028 h⁻¹; in data set [18], 7.615 h⁻¹. Also, the viability at 24 h, 25 µM in data set [5] came to 98.1%. Further, the Activity amounted to 0.29 mU/ml in [7] and 0.5 µmol/L in data set [11]. The outcome with Mus musculus [12] was inactive. In addition, the viability at 24 h, 10 µM in data set [14] worked out at 97.8%.

As for `O=C(CCCCC1CCSS1)N1CCN(Cc2ccccc2)CC1` (stereo not given), the half-life in [1] is 69 h; in data set [9] it was 22.2 h; in data set [10] it was 1.76 h; in [15] it was 53.8 h. Also, the outcome with Mus musculus [3] was Active. For the same compound, the viability at 24 h, 1 µM in data set [4] came out at 98.6%. Further, the Drug degradation in [17] was 0.031 h⁻¹; in data set [6] it was 0.39 h⁻¹; in data set [13], 0.01 h⁻¹; in data set [18], 0.072 h⁻¹. In addition, the viability at 24 h, 25 µM in data set [5] is 96.8%. For the same compound, the Activity in [7] is 0.32 mU/ml; in [11] it was 0.5 µmol/L. In addition, the result in the data set on Mus musculus [12] was inactive. Besides, the viability at 24 h, 10 µM in data set [14] stood at 97.5%.

With `COc1ccc(CN2CCC(OC(=O)CCCCC3CCSS3)CC2)cc1` (stereo not given), the half-life in data set [1] is 39.1 h; in [9], 2.78 h; in [10], 0.61 h; in data set [15], 37 h. Moreover, the negative logarithm of the Ki (pKi) in data set [2] is 8.51; in data set [8], 5.82. In addition, the viability at 24 h, 1 µM in [4] was 98.4%. The Drug degradation in data set [17] was 0.249 h⁻¹; in data set [6], 1.14 h⁻¹; in data set [13], 0.031 h⁻¹; in [18], 0.245 h⁻¹; in data set [16], 1.506 h⁻¹. Besides, in data set [5], the viability at 24 h, 25 µM was found to be 96.2%. The Activity is 0.34 mU/ml in [7] and 0.4 µmol/L in [11]. For the same compound, the Ratio Ki in the data set listed under Cavia porcellus was 484. Further, the viability at 24 h, 10 µM in data set [14] worked out at 97.1%.

On to `O=C(CCCCC1CCSS1)N1CCN(Cc2ccc(F)cc2)CC1` (stereo not given), for which the half-life in [1] was 107 h; in [9], 75.1 h; in data set [10] it was 4.21 h; in data set [15] it was 81 h. Also, the pKi in data set [2] was 8.54; in data set [8], 5.89. The outcome with Mus musculus [3] was Active. Moreover, the viability at 24 h, 1 µM in data set [4] worked out at 97.5%. For the same compound, the Drug degradation in data set [17] is 0.009 h⁻¹; in data set [6] it was 0.165 h⁻¹; in data set [13], 0.019 h⁻¹; in [18], 0.021 h⁻¹; in [16], 0.237 h⁻¹. Also, the viability at 24 h, 25 µM in data set [5] worked out at 96%. In addition, the Activity in data set [7] came out at 0.34 mU/ml; in data set [11] it was 0.5 µmol/L. Besides, the Ratio Ki in the data set listed under Cavia porcellus amounted to 448. Moreover, in the data set on Mus musculus [12], the result was inactive. Moreover, the viability at 24 h, 10 µM in [14] was found to be 97.2%.

With `COc1ccc(CN2CCN(C(=O)CCCCC3CCSS3)CC2)cc1` (stereo not given), the half-life in [1] is 112 h; in [9], 60.9 h; in data set [10], 5.28 h; in data set [15], 238 h. Besides, the pKi in data set [2] was 8.24; in [8], 5.61. The viability at 24 h, 1 µM in data set [4] stood at 97.4%. Also, the Drug degradation is 0.011 h⁻¹ in data set [17]; 0.13 h⁻¹ in [6]; 0.029 h⁻¹ in data set [13]; 0.017 h⁻¹ in data set [18]; 0.168 h⁻¹ in [16]. In data set [5], the viability at 24 h, 25 µM came to 95.3%. For the same compound, the results for the Activity in [7] and in [11] were 0.3 mU/ml and 0.5 µmol/L, respectively. The Ratio Ki in the data set filed under Cavia porcellus is 432. Also, the viability at 24 h, 10 µM in data set [14] turned out to be 96.1%.
